The test system of series [1] is Human immunodeficiency virus 1. Kind of series: Antiviral activity against HIV1 3B infected in human MT4 cells assessed as inhibition of viral-induced cytopathic effect by MTT assay. It is filed as functional, organism-based. Summed up: (§1)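 MT-4 cells resuspended at 6×10^5 cells/mL and infected with HIV-1 IIIB or HIV-2 ROD at 100-300 CCID50. Compounds tested as serial five-fold dilutions in triplicate wells. Viability read by MTT reduction at 540 and 690 nm after 5 days. Median OD of two or three wells used. EC50 is the concentration giving 50% protection from viral cytopathicity.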

The test system of series [2] is Human immunodeficiency virus 2. Kind of series: Antiviral activity against HIV2 ROD […] infected in human MT4 cells assessed as inhibition of viral-induced cytopathic effect by MTT assay. It is filed as functional, organism-based, ISOLATE ROD. Summed up: as §1
Series [3] in a line: (§2) Cytotoxic activity against mock-infected human MT4 cellls assessed as reduction in cell viability by MTT assay. It is filed as cell-based. The conditions noted are these: mock-infected MT4 cells. Summed up:
(§3)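 Mock-infected MT-4 cells (6×10^5 cells/mL) run in parallel with infected wells. Compounds tested as serial five-fold dilutions in triplicate. Viability read by MTT at 540/690 nm after 5 days, using the median OD of two or three wells. CC50 is the concentration reducing mock-infected cell viability by 50%. '>' marks the highest concentration tested that was non-cytotoxic.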

Series [4] in a line: Selectivity index, ratio of CC50 for cytotoxic activity against mock-infected human MT4 cells to EC50 for antiviral activity against HIV1 3B infected in human MT4 cells. The conditions noted are these: mock-infected (CC50) and HIV1 3B infected (EC50). It is filed as toxicity, cell-based. Summed up:
(§4)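 SI calculated as CC50 (mock-infected MT-4, MTT, 5 days) divided by EC50 against HIV-1 IIIB or HIV-2 ROD in MT-4 cells measured in the same MTT cytoprotection assay.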

Series [5] in a line: Selectivity index, ratio of CC50 for cytotoxic activity against mock-infected human MT4 cells to EC50 for antiviral activity against HIV2 ROD […] infected in human MT4 cells. It is filed as toxicity, cell-based. Particulars: mock-infected (CC50) and HIV2 ROD infected (EC50). In short, it runs like this:
as §4

For series [6], the target named is Human immunodeficiency virus type 1 reverse transcriptase (Human immunodeficiency virus 1) (UniProt Q72547). Kind of series: Inhibition of RNase H inhibition activity of HIV-1 BH10 reverse transcriptase expressed in Escherichia coli at 100 uM pre-incubated for 5 mins before [32P]-labeled template primer 31Trna/21P addition by polyacrylamide gel electrophoresis method. Summed up:
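Recombinant WT HIV-1 BH10 RT (20-40 nM) preincubated with compound for 5 min at 37°C. Buffer: 50 mM Tris-HCl pH 8.0, 50 mM NaCl, 5 mM MgCl2, 5% DMSO. Reactions started with 25 nM 5'-[32P]-labeled 31Trna/21P template-primer. Sampled from 0 to 4 min at 37°C, quenched with EDTA/formamide, and resolved by denaturing PAGE.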

For a further series, the system named is MT4. Described as §2. It is filed as cell-based. The conditions noted are these: mt4. Summed up: as §3
The mark [7] stands for this setting: Human immunodeficiency virus 1, 3B, MT4.
Setting [8] is: Human immunodeficiency virus 2, ISOLATE ROD, MT4.

Active and inactive are the calls of the source. The rule behind the calls is not given here.

Consider `O=C(Cn1cc(-c2cccc(Nc3nc(=O)n(O)c4ncccc34)c2)nn1)Nc1ccc(C(F)(F)F)cc1`, for which the EC50 in series [1] (setting [7]) and in series [2] (setting [8]) was greater than 239 µM each time. Moreover, the CC50 in series [3] is greater than 239 µM. Also, the selectivity ratio in series [4] and in series [5] was 1 each time.
Take `O=c1c2cc(Br)ccc2n(Cc2cn(Cc3ccccc3Cl)nn2)c(=O)n1O`: the EC50 in series [1] (setting [7]) and in series [2] (setting [8]) was greater than 22.3 µM throughout. In series [3], the cytotoxic concentration (CC50) came out at 22.3 µM. The selectivity ratio in series [4] and in series [5] was less than 1 in each case.
For `O=C(Cn1cc(-c2cccc(Nc3nc(=O)n(O)c4ncccc34)c2)nn1)Nc1ccccc1`, the EC50 was 26.8 µM in series [1] (setting [7]) and greater than 275 µM in series [2] (setting [8]). Also, the CC50 in series [3] is greater than 275 µM. For the same compound, the selectivity ratio was greater than 10 in series [4] and 1 in series [5].
For the compound `O=c1nc(Nc2cccc(-c3cn(CCc4ccccc4)nn3)c2)c2cccnc2n1O`, the EC50 turned out to be 9.5 µM in series [1] (setting [7]) and 14.6 µM in series [2] (setting [8]). In series [3], the CC50 was greater than 294 µM. Besides, the selectivity ratio is greater than 31 in series [4] and greater than 20 in series [5].
On to `O=c1c2cc(Br)ccc2n(Cc2cn(Cc3ccccc3)nn2)c(=O)n1O`, for which the EC50 in series [1] (setting [7]) and in series [2] (setting [8]) was greater than 23.7 µM each time. Also, in series [3], the half-maximal cytotoxic concentration (CC50) came to 23.7 µM. The selectivity ratio in series [4] and in series [5] was less than 1 in each case.
In the case of `O=c1c2cc(Br)ccc2n(Cc2cn(Cc3ccc(Cl)cc3)nn2)c(=O)n1O`, the EC50 in series [1] (setting [7]) and in series [2] (setting [8]) was greater than 24.1 µM throughout. The CC50 in series [3] is 24.1 µM. For the same compound, the selectivity ratio in series [4] and in series [5] was less than 1 each time.
`Cc1nnc(C(=O)NC(C)(C)c2nc(C(=O)NCc3ccc(F)cc3)c(O)c(=O)n2C)o1`: the values for the EC50 in series [1] (setting [7]) and in series [2] (setting [8]) were 0.0078 µM and 0.011 µM, respectively. Further, in series [3], the half-maximal cytotoxic concentration (CC50) was greater than 55.8 µM.
As for `Cc1ccc(Cn2cc(-c3ccccc3Nc3nc(=O)n(O)c4ncccc34)nn2)cc1`, the EC50 in series [1] (setting [7]) and in series [2] (setting [8]) was greater than 1.1 µM throughout. Also, the CC50 in series [3] was 1.1 µM. Also, the selectivity ratio in series [4] and in series [5] was less than 1 in each case.
As for `O=c1nc(Nc2cccc(-c3cn(CCCc4ccccc4)nn3)c2)c2cccnc2n1O`, the EC50 in series [1] (setting [7]) was 26.1 µM; in series [2] (setting [8]), greater than 239 µM. Besides, the CC50 in series [3] was found to be 239 µM. The selectivity ratio in series [4] is 9; in series [5], less than 1.
The corresponding values for `O=c1c2cc(Br)ccc2n(Cc2cn(Cc3ccc(Br)cc3)nn2)c(=O)n1O` are greater than 21.8 µM, greater than 21.8 µM, 21.8 µM, less than 1 and less than 1.
For the compound `O=c1nc(Nc2cccc(-c3cn(-c4cccc5ccccc45)nn3)c2)c2cccnc2n1O`, the EC50 in series [1] (setting [7]) worked out at 27.1 µM; in series [2] (setting [8]), 69.4 µM. Also, the CC50 in series [3] was greater than 279 µM. The selectivity ratio in series [4] is greater than 10; in series [5], greater than 4.
With `O=c1c2cc(Br)ccc2n(Cc2cn(Cc3ccc(F)cc3)nn2)c(=O)n1O`, the EC50 in series [1] (setting [7]) and in series [2] (setting [8]) was greater than 25.1 µM each time. Besides, in series [3], the CC50 was found to be 25.1 µM. The selectivity ratio in series [4] and in series [5] was less than 1 each time. Further, the inhibition entry in series [6] was “Active”.
For `O=C(Cn1cc(-c2cccc(Nc3nc(=O)n(O)c4ncccc34)c2)nn1)c1ccc(F)cc1`, the results for the concentration giving a half-maximal response (EC50) in series [1] (setting [7]) and in series [2] (setting [8]) were 3 µM and greater than 273 µM, respectively. Besides, the CC50 in series [3] was greater than 273 µM. Besides, the selectivity ratio in series [4] is greater than 91; in series [5], 1.
As to `O=c1c2cc(Br)ccc2n(Cc2cn(Cc3cccc(F)c3)nn2)c(=O)n1O`, the EC50 in series [1] (setting [7]) and in series [2] (setting [8]) was greater than 24.9 µM in each case. Also, the CC50 in series [3] is 24.9 µM. Besides, the selectivity ratio in series [4] and in series [5] was less than 1 each time.
Turning to `O=c1c2cc(Br)ccc2n(Cc2cn(Cc3ccc(F)c(F)c3)nn2)c(=O)n1O`, the EC50 in series [1] (setting [7]) and in series [2] (setting [8]) was greater than 24.7 µM each time. Moreover, the CC50 in series [3] was found to be 24.7 µM. For the same compound, the selectivity ratio in series [4] and in series [5] was less than 1 throughout.
For the compound `COc1cc2c(cc1Cc1cccc(Cl)c1F)c(=O)c(C(=O)O)cn2[C@H](CO)C(C)C`, the EC50 in series [1] (setting [7]) amounted to 0.0023 µM; in series [2] (setting [8]), 0.0038 µM. For the same compound, the CC50 in series [3] was 6.3 µM.
Take `O=c1c2cc(Br)ccc2n(Cc2cn(Cc3ccc([N+](=O)[O-])cc3)nn2)c(=O)n1O`: the EC50 in series [1] (setting [7]) and in series [2] (setting [8]) was greater than 22.4 µM in each case. Also, in series [3], the CC50 came out at 22.4 µM. For the same compound, the selectivity ratio in series [4] and in series [5] was less than 1 in each case.
As for `Cc1cccc(Cn2cc(Cn3c(=O)n(O)c(=O)c4cc(Br)ccc43)nn2)c1`, the EC50 in series [1] (setting [7]) and in series [2] (setting [8]) was greater than 24 µM in each case. The CC50 in series [3] was found to be 24 µM. Besides, the selectivity ratio in series [4] and in series [5] was less than 1 throughout.
As to `O=c1nc(Nc2cccc(-c3cn(Cc4ccc(F)cc4)nn3)c2)c2cccnc2n1O`, the EC50 was 0.92 µM in series [1] (setting [7]) and 2.82 µM in series [2] (setting [8]). Moreover, in series [3], the CC50 is greater than 291 µM. In addition, the selectivity ratio was greater than 318 in series [4] and greater than 103 in series [5].
The corresponding values for `O=C(Cn1cc(-c2cccc(Nc3nc(=O)n(O)c4ncccc34)c2)nn1)Nc1ccc(F)cc1` are 232 µM, greater than 265 µM, greater than 265 µM, greater than 1 and 1.
With `O=c1nc(Nc2ccccc2-c2cn(Cc3ccc(F)cc3)nn2)c2cccnc2n1O`, the EC50 in series [1] (setting [7]) and in series [2] (setting [8]) was greater than 2.7 µM each time. Besides, the CC50 in series [3] came out at 2.7 µM. Further, the selectivity ratio in series [4] and in series [5] was less than 1 each time.
For `Cc1nnc(C(=O)NC(C)(C)c2nc(C(=O)NCc3ccc(F)cc3)c(O)c(=O)n2C)o1` [RALTEGRAVIR POTASSIUM], the results for the EC50 in series [1] and in series [2] were 0.0077 µM and 0.016 µM, respectively. In the series with MT4, the CC50 is greater than 51.8 µM.
Consider `Cc1ccccc1Cn1cc(Cn2c(=O)n(O)c(=O)c3cc(Br)ccc32)nn1`, for which the EC50 in series [1] (setting [7]) and in series [2] (setting [8]) was greater than 17.8 µM in each case. Also, the CC50 in series [3] was determined as 17.8 µM. In addition, the selectivity ratio in series [4] and in series [5] was less than 1 each time.
